Laboratory results taken from ChEMBL document CHEMBL1136726, “Synthesis and characterization of iodine-123 labeled 2beta-carbomethoxy-3beta-(4'-((Z)-2-iodoethenyl)phenyl)nortropane. A ligand for in vivo imaging of serotonin transporters by single-photon-emission tomography” (J Med Chem, 2003).

Columns and labels:
Rattus norvegicus [1] = test: Distribution of radioactivity in rat brain region cerebellum 60 min after intravenous administration of iodine labeled compound in presence of reboxetine blocker in study 2; type: ADME, organism-based; conditions: in vivo, 1 h
Summary of the method: (§1)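 Male Sprague–Dawley rats (250–300 g), ketamine-anesthetized. Blocker (2 mg/kg) or none was given iv 15 min before tail-vein radioligand (10 µCi in 0.2 mL 10% EtOH/saline). Rats were killed at 60 min with im pentobarbital. Brain regions were dissected, weighed and gamma-counted. % dose/g was taken from decay-corrected, background-subtracted counts versus the injected dose.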

Rattus norvegicus [2] = test: Distribution of radioactivity in rat brain region frontal cortex 60 min after intravenous administration of iodine labeled compound in absence of blocker in study 1; type: ADME, organism-based; conditions: in vivo, 1 h; summary of the method: as §1
Rattus norvegicus [3] = test: Distribution of radioactivity in rat brain striatum 120 min after intravenous administration of iodine labeled compound; type: ADME, organism-based; conditions: in vivo, 2 h
Summary of the method: (§2)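 Male Sprague–Dawley rats (225–300 g) under ketamine anaesthesia were given [123I]ZIENT (10 μCi) in 0.2 mL 10% EtOH/0.9% NaCl into the tail vein, with a saline flush. Hypothalamus, prefrontal cortex, striatum, pons and cerebellum were dissected and gamma-counted. % injected dose/g came from decay-corrected counts against the diluted injected dose, and region/cerebellum ratios were taken from these. Mean ± SE, n=4–5.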

Rattus norvegicus [4] = test: Distribution of radioactivity in rat heart 120 min after intravenous administration of iodine labeled compound; type: ADME, organism-based; conditions: in vivo, 2 h
Summary of the method: (§3)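 Tail-vein injection of [123I]ZIENT (10 μCi in 0.2 mL 10% EtOH/0.9% NaCl, then 0.4 mL saline flush) into ketamine-anaesthetised male Sprague–Dawley rats (225–300 g). Animals were killed by cardiac excision at set times. Organs were excised, rinsed, blotted, weighed and gamma-counted. % dose/g was calculated against diluted aliquots of injectate. Mean ± SE, n=4–5.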

Rattus norvegicus [5] = test: Distribution of radioactivity in rat heart 30 min after intravenous administration of iodine labeled compound; type: ADME, organism-based; conditions: in vivo, 0.5 h; summary of the method: as §3
Rattus norvegicus [6] = test: Distribution of radioactivity in rat kidney 5 min after intravenous administration of iodine labeled compound; type: ADME, organism-based; conditions: in vivo; summary of the method: as §3
Rattus norvegicus [7] = test: Distribution of radioactivity in rat brain 120 min after intravenous administration of iodine labeled compound; type: ADME, organism-based; conditions: in vivo, 2 h
Rattus norvegicus [8] = test: Distribution of radioactivity in rat brain region striatum 60 min after intravenous administration of iodine labeled compound in presence of RTI-113 blocker in study 1; type: ADME, organism-based; conditions: in vivo, 1 h
Summary of the method: (§4)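 Male Sprague–Dawley rats (250–300 g), ketamine-anaesthetised, received [123I]ZIENT (10 μCi) in 0.2 mL 10% ethanol/0.9% NaCl via the tail vein. […] Rats were killed at 60 min with pentobarbital, brain regions dissected and gamma-counted. Values are % dose/g from decay-corrected, background-subtracted counts against the diluted injected dose.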

Rattus norvegicus [9] = test: Distribution of radioactivity in rat brain region striatum 60 min after intravenous administration of iodine labeled compound in presence of fluvoxamine blocker in study 1; type: ADME, organism-based; conditions: in vivo, 1 h; summary of the method: as §4
Rattus norvegicus [10] = test: Ratio of distribution of radioactivity in rat brain region prefrontal cortex and cerebellum 60 min after intravenous administration of iodine labeled compound in presence of reboxetine blocker in study 2; type: ADME, organism-based; conditions: in vivo, 1 h
Rattus norvegicus [11] = test: Ratio of distribution of radioactivity in rat brain region striatum and cerebellum 60 min after intravenous administration of iodine labeled compound in absence of blocker in study 2; type: ADME, organism-based; conditions: in vivo, 1 h
Rattus norvegicus [12] = test: Ratio of distribution of radioactivity in rat brain region striatum and cerebellum 60 min after intravenous administration of iodine labeled compound in presence of RTI-113 blocker in study 1; type: ADME, organism-based; conditions: in vivo, 1 h
Rattus norvegicus [13] = test: Ratio of distribution of radioactivity in rat brain region striatum and cerebellum 60 min after intravenous administration of iodine labeled compound in presence of fluvoxamine blocker in study 1; type: ADME, organism-based; conditions: in vivo, 1 h
Rattus norvegicus [14] = test: Distribution of radioactivity in rat brain region hypothalamus 60 min after intravenous administration of iodine labeled compound in presence of reboxetine blocker in study 2; type: ADME, organism-based; conditions: in vivo, 1 h; summary of the method: as §1
Rattus norvegicus [15] = test: Distribution of radioactivity in rat brain cerebellum 5 min after intravenous administration of iodine labeled compound; type: ADME, organism-based; conditions: in vivo
Summary of the method: (§5)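 Male Sprague–Dawley rats (225–300 g) under ketamine received 10 µCi radioligand iv (tail vein) in 10% EtOH/saline. Hypothalamus, prefrontal cortex, striatum, pons and cerebellum were dissected, weighed and gamma-counted. % injected dose/g was taken from decay-corrected counts versus diluted dose. Mean ± SE and range, n=5 (5, 30 min) or 4 (60, 120 min).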

Rattus norvegicus [16] = test: Distribution of radioactivity in rat brain pons 30 min after intravenous administration of iodine labeled compound; type: ADME, organism-based; conditions: in vivo, 0.5 h; summary of the method: as §5
Rattus norvegicus [17] = test: Distribution of radioactivity in rat brain prefrontal cortex 120 min after intravenous administration of iodine labeled compound; type: ADME, organism-based; conditions: in vivo, 2 h; summary of the method: as §5
Rattus norvegicus [18] = test: Distribution of radioactivity in rat brain region frontal cortex 60 min after intravenous administration of iodine labeled compound in presence of reboxetine blocker in study 2; type: ADME, organism-based; conditions: in vivo, 1 h; summary of the method: as §1
Rattus norvegicus [19] = test: Distribution of radioactivity in rat lung 120 min after intravenous administration of iodine labeled compound; type: ADME, organism-based; conditions: in vivo, 2 h; summary of the method: as §3
Rattus norvegicus [20] = test: Distribution of radioactivity in rat lung 30 min after intravenous administration of iodine labeled compound; type: ADME, organism-based; conditions: in vivo, 0.5 h; summary of the method: as §3
Rattus norvegicus [21] = test: Distribution of radioactivity in rat lung 5 min after intravenous administration of iodine labeled compound; type: ADME, organism-based; conditions: in vivo; summary of the method: as §3
Rattus norvegicus [22] = test: Distribution of radioactivity in rat muscle tissue 5 min after intravenous administration of iodine labeled compound; type: ADME, organism-based; conditions: in vivo; summary of the method: as §3
Rattus norvegicus [23] = test: Distribution of radioactivity in rat muscle tissue 60 min after intravenous administration of iodine labeled compound; type: ADME, organism-based; conditions: in vivo, 1 h; summary of the method: as §3
Rattus norvegicus [24] = test: Distribution of radioactivity in rat spleen 120 min after intravenous administration of iodine labeled compound; type: ADME, organism-based; conditions: in vivo, 2 h; summary of the method: as §3
Rattus norvegicus [25] = test: Distribution of radioactivity in rat spleen 5 min after intravenous administration of iodine labeled compound; type: ADME, organism-based; conditions: in vivo; summary of the method: as §3
Rattus norvegicus [26] = test: Distribution of radioactivity in rat thyroid 120 min after intravenous administration of iodine labeled compound; type: ADME, organism-based, Thyroid gland; conditions: in vivo, 2 h; summary of the method: as §3
Rattus norvegicus [27] = test: Distribution of radioactivity in rat thyroid 5 min after intravenous administration of iodine labeled compound; type: ADME, organism-based, Thyroid gland; conditions: in vivo; summary of the method: as §3
Rattus norvegicus [28] = test: Ratio of distribution of radioactivity in rat brain hypothalamus and cerebellum 5 min after intravenous administration of iodine labeled compound; type: ADME, organism-based; conditions: in vivo; summary of the method: as §2
Rattus norvegicus [29] = test: Ratio of distribution of radioactivity in rat brain hypothalamus and cerebellum 60 min after intravenous administration of iodine labeled compound; type: ADME, organism-based; conditions: in vivo, 1 h; summary of the method: as §2
Rattus norvegicus [30] = test: Ratio of distribution of radioactivity in rat brain region hypothalamus and cerebellum 60 min after intravenous administration of iodine labeled compound in absence of blocker in study 1; type: ADME, organism-based; conditions: in vivo, 1 h
Rattus norvegicus [31] = test: Ratio of distribution of radioactivity in rat brain region hypothalamus and cerebellum 60 min after intravenous administration of iodine labeled compound in absence of blocker in study 2; type: ADME, organism-based; conditions: in vivo, 1 h
Rattus norvegicus [32] = test: Ratio of distribution of radioactivity in rat brain region pons and cerebellum 60 min after intravenous administration of iodine labeled compound in presence of RTI-113 blocker in study 1; type: ADME, organism-based; conditions: in vivo, 1 h
[33] = target: Sodium-dependent serotonin transporter (Homo sapiens, UniProt P31645); test: In vitro competitive binding versus [3H]citalopram in murine kidney cells transfected with cDNA for human serotonin transporter (SERT); type: cell-based
Sodium-dependent serotonin transporter, sequence (P31645 whole entry): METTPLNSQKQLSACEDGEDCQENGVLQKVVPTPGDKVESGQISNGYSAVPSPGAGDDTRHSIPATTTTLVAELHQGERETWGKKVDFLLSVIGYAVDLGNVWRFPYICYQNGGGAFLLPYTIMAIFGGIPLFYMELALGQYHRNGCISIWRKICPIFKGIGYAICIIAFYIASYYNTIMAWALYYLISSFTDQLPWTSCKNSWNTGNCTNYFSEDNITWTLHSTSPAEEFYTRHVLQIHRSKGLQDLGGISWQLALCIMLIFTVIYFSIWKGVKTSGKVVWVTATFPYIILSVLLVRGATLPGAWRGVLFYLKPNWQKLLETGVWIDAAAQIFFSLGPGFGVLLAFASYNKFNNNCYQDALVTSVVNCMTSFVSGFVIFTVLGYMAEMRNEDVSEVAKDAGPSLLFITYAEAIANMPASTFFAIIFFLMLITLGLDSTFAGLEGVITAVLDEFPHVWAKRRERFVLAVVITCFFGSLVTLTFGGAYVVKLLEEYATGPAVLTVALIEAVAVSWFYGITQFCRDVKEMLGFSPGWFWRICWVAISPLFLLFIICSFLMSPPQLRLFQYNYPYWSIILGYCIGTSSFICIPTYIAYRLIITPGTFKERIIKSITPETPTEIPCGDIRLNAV

Rattus norvegicus [34] = test: Distribution of radioactivity in rat spleen 30 min after intravenous administration of iodine labeled compound; type: ADME, organism-based; conditions: in vivo, 0.5 h; summary of the method: as §3
Rattus norvegicus [35] = test: Ratio of distribution of radioactivity in rat brain region hypothalamus and cerebellum 60 min after intravenous administration of iodine labeled compound in presence of RTI-113 blocker in study 1; type: ADME, organism-based; conditions: in vivo, 1 h
Rattus norvegicus [36] = test: Distribution of radioactivity in rat brain hypothalamus 60 min after intravenous administration of iodine labeled compound; type: ADME, organism-based; conditions: in vivo, 1 h; summary of the method: as §5

COC(=O)[C@@H]1C2CCC(C[C@@H]1c1ccc(/C=C\I)cc1)N2 (stereo partly specified)
Distribution (dose/g) (Rattus norvegicus [1]): 0.23%
Distribution (dose/g) (Rattus norvegicus [2]): 0.75%
Distribution (dose/g) (Rattus norvegicus [3]): 0.49%
Distribution (dose/g) (Rattus norvegicus [4]): 0.22%
Distribution (dose/g) (Rattus norvegicus [5]): 0.36%
Distribution (dose/g) (Rattus norvegicus [6]): 1.13%
Distribution (dose/g) (Rattus norvegicus [7]): 0.39%
Distribution (dose/g) (Rattus norvegicus [8]): 0.64%
Distribution (dose/g) (Rattus norvegicus [9]): 0.3%
Distribution (dose/g) (Rattus norvegicus [10]): 3.07%
Distribution (dose/g) (Rattus norvegicus [11]): 3.32%
Distribution (dose/g) (Rattus norvegicus [12]): 2.56%
Distribution (dose/g) (Rattus norvegicus [13]): 1.76%
Distribution (dose/g) (Rattus norvegicus [14]): 0.65%
Distribution (dose/g) (Rattus norvegicus [15]): 0.53%
Distribution (dose/g) (Rattus norvegicus [16]): 0.6%
Distribution (dose/g) (Rattus norvegicus [17]): 0.49%
Distribution (dose/g) (Rattus norvegicus [18]): 0.63%
Distribution (dose/g) (Rattus norvegicus [19]): 0.76%
Distribution (dose/g) (Rattus norvegicus [20]): 1.59%
Distribution (dose/g) (Rattus norvegicus [21]): 4.96%
Distribution (dose/g) (Rattus norvegicus [22]): 0.23%
Distribution (dose/g) (Rattus norvegicus [23]): 0.2%
Distribution (dose/g) (Rattus norvegicus [24]): 0.43%
Distribution (dose/g) (Rattus norvegicus [25]): 1.81%
Distribution (dose/g) (Rattus norvegicus [26]): 1.87%
Distribution (dose/g) (Rattus norvegicus [27]): 0.17%
Distribution (dose/g) (Rattus norvegicus [28]): 1.09%
Distribution (dose/g) (Rattus norvegicus [29]): 3.08%
Distribution (dose/g) (Rattus norvegicus [30]): 3.83%
Distribution (dose/g) (Rattus norvegicus [31]): 3.95%
Distribution (dose/g) (Rattus norvegicus [32]): 2.24%
Ki [33]: 0.05 nM
Distribution (dose/g) (Rattus norvegicus [34]): 0.81%
Distribution (dose/g) (Rattus norvegicus [35]): 3.2%
Distribution (dose/g) (Rattus norvegicus [36]): 0.77%
